Results from ChEMBL document CHEMBL1155265, “Design, synthesis and in vitro antibacterial/antifungal evaluation of novel 1-ethyl-6-fluoro-1,4-dihydro-4-oxo-7(1-piperazinyl)quinoline-3-carboxylic acid derivatives” (2009).

What was measured:
Format in all cases: functional
Erwinia = test: Antibacterial activity against Erwinia aroideae at 50 mg/L after 24 hrs by agar well diffusion method; details: read-out: DIZ
In short: (§1)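 Bacteria plated as 0.8 mL of 24-h-old inoculum mixed into 60 mL sterile molten agar cooled to 45 °C, poured into three dishes. Wells bored with centres at least 24 mm apart. Test sample at 50 mg/L in DMSO added to wells. DMSO served as negative control and agricultural streptomycin sulfate as positive control. Read-out was inhibition zone diameter (mm).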

Xanthomonas axonopodis = test: Antibacterial activity against Xanthomonas axonopodis at 50 mg/L after 24 hrs by agar well diffusion method; details: read-out: DIZ; in short: as §1
Cytospora mali = test: Antifungal activity against Valsa mali at 200 mg/L by plate growth rate method; details: read-out: GI
In short: (§2)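 Compound dissolved in DMSO and mixed into molten PDA at 45 °C at 200 mg/L, then plates allowed to set. A 5 mm mycelial agar disc was placed at the centre. Plates were incubated at 28 °C in the dark until the untreated control covered the plate. Colony diameters were measured and growth inhibition calculated by Abbott's formula. Each compound was tested three times.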

Rhizoctonia solani = test: Antifungal activity against Rhizoctonia solani at 200 mg/L by plate growth rate method; details: read-out: GI; in short: as §2
Ralstonia solanacearum = test: Antibacterial activity against Ralstonia solanacearum at 50 mg/L after 24 hrs by agar well diffusion method; details: read-out: DIZ
Fusarium graminearum = test: Antifungal activity against Gibberella zeae at 200 mg/L by plate growth rate method; details: read-out: GI
In short: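 Plate growth rate method: compound dissolved in DMSO, mixed into sterile PDA at 45 °C to 200 mg/L, plates poured. A 5 mm mycelium agar disc placed centrally; incubated at 28 °C in the dark until the untreated control covered the plate. Colony diameters measured; growth inhibition computed by Abbott's formula. Each compound tested three times.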

Bacillus subtilis = test: Antibacterial activity against Bacillus subtilis at 50 mg/L after 24 hrs by agar well diffusion method; details: read-out: DIZ; in short: as §1
Xanthomonas oryzae = test: Antibacterial activity against Xanthomonas oryzae at 50 mg/L after 24 hrs by agar well diffusion method; details: read-out: DIZ

Row | SMILES | zone of inhibition at 50 µg/mL (Erwinia) [mm] | zone of inhibition at 50 µg/mL (Xanthomonas axonopodis) [mm] | inhibition of growth at 200 µg/mL (Cytospora mali) [%] | inhibition of growth at 200 µg/mL (Rhizoctonia solani) [%] | zone of inhibition at 50 µg/mL (Ralstonia solanacearum) [mm] | inhibition of growth at 200 µg/mL (Fusarium graminearum) [%] | zone of inhibition at 50 µg/mL (Bacillus subtilis) [mm] | zone of inhibition at 50 µg/mL (Xanthomonas oryzae) [mm]
1 | CCn1cc(C(=O)O)c(=O)c2cc(F)c(N3CCN(C(=O)COc4ccc(Cl)cc4Cl)CC3)cc21 | 8.52 | 8.16 | 17 | 72 | 0.5 | 5 | 9.91 | 10
2 | CCn1cc(C(=O)O)c(=O)c2cc(F)c(N3CCN(C(=O)c4ccccc4Cl)CC3)cc21 | 16 | 14.2 | 41 | 5 | 8.97 | 27 | 19 | 16.9
3 | CCn1cc(C(=O)O)c(=O)c2cc(F)c(N3CCN(C(=O)COc4ccccc4)CC3)cc21 | 13.8 | 15 | 8 | 30 | 4.89 | 17 | 17.3 | 15.3
4 | CCn1cc(C(=O)O)c(=O)c2cc(F)c(N3CCN(C(=O)COc4ccccc4C)CC3)cc21 | 13.4 | 10.7 | 19 | 34 | 6.22 | 20 | 15.3 | 14.2
5 | CCn1cc(C(=O)O)c(=O)c2cc(F)c(N3CCN(C(=O)COc4ccccc4Cl)CC3)cc21 | 11.8 | 10.4 | 12 | 3 | 4.67 | 10 | 14.2 | 17.2
6 | CCn1cc(C(=O)O)c(=O)c2cc(F)c(N3CCN(C(=O)c4cc(C)oc4C)CC3)cc21 | 11.7 | 11.7 | 29 | 16 | 8.39 | 25 | 15.7 | 18.1
7 | CN[C@@H]1[C@H](O[C@H]2[C@H](O[C@H]3[C@H](O)[C@@H](O)[C@H](N=C(N)N)[C@@H](O)[C@@H]3N=C(N)N)O[C@@H](C)[C@]2(O)C=O)O[C@@H](CO)[C@H](O)[C@H]1O [STREPTOMYCIN] | 0.5 | 0.2 | – | – | 17.3 | – | 25 | 0.81
8 | CCn1cc(C(=O)O)c(=O)c2cc(F)c(N3CCNCC3)cc21 [NORFLOXACIN] | 21.5 | 17.7 | 27 | 0 | 19.3 | 18 | 30.5 | 22.2
9 | COC(=O)Nc1nc2ccccc2[nH]1 [CARBENDAZIM] | – | – | 95 | 100 | – | 100 | – | –
10 | CCn1cc(C(=O)O)c(=O)c2cc(F)c(N3CCN(C(=O)Cc4cccc5ccccc45)CC3)cc21 | 10.4 | 9.99 | 0 | 5 | 0 | 12 | 13.2 | 9.35
11 | CCn1cc(C(=O)O)c(=O)c2cc(F)c(N3CCN(C(=O)COc4ccc(OC)cc4)CC3)cc21 | 15.2 | 12.5 | 10 | 60 | 6.31 | 17 | 17.6 | 14.5
12 | CCn1cc(C(=O)O)c(=O)c2cc(F)c(N3CCN(C(=O)COc4ccc(C(C)(C)C)cc4)CC3)cc21 | 8.52 | 6.41 | 14 | 53 | 10.9 | 28 | 10.8 | 5.81
